Results reported in ChEMBL document CHEMBL4673248, “Discovery and Characterization of BAY 1214784, an Orally Available Spiroindoline Derivative Acting as a Potent and Selective Antagonist of the Human Gonadotropin-Releasing Hormone Receptor as Proven in a First-In-Human Study in Postmenopausal Women” (J Med Chem, 2020).

Columns and labels:
[1] = biological target: T1, Gonadotropin-releasing hormone receptor (Homo sapiens, UniProt P30968); assay: Antagonist activity at human GnRH receptor expressed in CHO-K1 cells assessed as inhibition of buserelin-induced response preincubated for 20 mins followed by buserelin addition and measured after 60 mins by TR-FRET assay; assay type: cell-based
T1 sequence (P30968 whole entry): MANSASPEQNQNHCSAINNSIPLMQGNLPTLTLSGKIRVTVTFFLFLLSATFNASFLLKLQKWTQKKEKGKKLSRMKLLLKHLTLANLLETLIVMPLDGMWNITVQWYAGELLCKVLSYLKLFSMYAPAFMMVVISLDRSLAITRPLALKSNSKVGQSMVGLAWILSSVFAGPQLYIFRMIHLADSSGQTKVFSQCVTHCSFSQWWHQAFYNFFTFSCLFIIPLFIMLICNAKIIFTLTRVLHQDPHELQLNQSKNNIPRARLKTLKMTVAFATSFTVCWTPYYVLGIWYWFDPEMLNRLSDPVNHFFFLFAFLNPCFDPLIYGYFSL

[2] = biological target: T1, Gonadotropin-releasing hormone receptor; assay: Antagonist activity at human GnRH receptor expressed in CHO-K1 cells assessed as inhibition of LHRH-induced response preincubated for 20 mins followed by LHRH addition and measured after 60 mins by TR-FRET assay; assay type: cell-based
[3] = biological target: T2, Gonadotropin-releasing hormone receptor (Rattus norvegicus, UniProt P30969); assay: Antagonist activity at rat GnRH receptor expressed in CHO-K1 cells assessed as inhibition of buserelin-induced response preincubated for 20 mins followed by buserelin addition and measured after 60 mins by TR-FRET assay; assay type: cell-based
T2 sequence (P30969 whole entry): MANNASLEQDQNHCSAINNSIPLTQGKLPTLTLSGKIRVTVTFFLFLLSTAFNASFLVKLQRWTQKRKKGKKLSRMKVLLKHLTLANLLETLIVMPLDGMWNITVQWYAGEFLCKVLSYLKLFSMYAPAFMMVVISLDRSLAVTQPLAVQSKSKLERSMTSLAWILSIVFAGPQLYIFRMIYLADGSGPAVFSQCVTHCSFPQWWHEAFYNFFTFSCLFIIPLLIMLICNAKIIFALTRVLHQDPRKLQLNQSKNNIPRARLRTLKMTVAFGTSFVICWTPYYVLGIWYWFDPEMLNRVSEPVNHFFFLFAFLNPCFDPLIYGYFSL
How it was run: (§1)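 Frozen rat-receptor cells: thawed, seeded overnight in serum-containing Ham's F12, Accutase-harvested, resuspended in serum-free medium with IP1-d2, 1 h at 37 °C. 1.0 × 10^4 cells/well, 20 min compound preincubation at rt, then 1× EC80 LHRH or buserelin in HEPES stimulation buffer pH 7.4 for 60 min at 37 °C. Tb-anti-IP1 lysis (1:38), HTRF read 60 min later.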

[4] = biological target: T2, Gonadotropin-releasing hormone receptor; assay: Antagonist activity at rat GnRH receptor expressed in CHO-K1 cells assessed as inhibition of LHRH-induced response preincubated for 20 mins followed by LHRH addition and measured after 60 mins by TR-FRET assay; assay type: cell-based; how it was run: as §1
[5] = Lipophilicity, log D of the compound in pH 7.5 MeCN/H2O solution by reversed-phase HPLC analysis; assay type: physicochemical
How it was run: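 Indirect reversed-phase HPLC at pH 7.5, calibrated with n-alkan-2-ones C3–C16. Compounds applied as 0.67 mM DMSO stocks in MeCN/H2O (1:1).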

[6] = Intrinsic clearance in Han Wistar rat hepatocytes at 1 uM measured up to 90 mins by LC/MS/MS analysis; assay type: ADME, cell-based, Hepatocyte; settings: for CLint scaled at 1 µM: Han Wistar, read-out: CLH (converted)
[7] = Oral bioavailability in Wistar rat at 2 mg/kg by LC-MS/MS analysis; assay type: ADME, organism-based; settings: in vivo
[8] = Clearance in Wistar rat at 0.5 mg/kg, iv by LC-MS/MS analysis; assay type: ADME, organism-based; settings: in vivo

Compound | IC50 [1] | IC50 [2] | other results
O=C(Nc1ccc2c(c1)C1(CCC(O)(C(F)(F)F)CC1)C(C1CC1)N2S(=O)(=O)c1ccc(F)cc1)c1cccnc1 (stereo unspecified) | 228 nM | 78 nM | 
CC(=O)N1CCC2(CC1)CN(S(=O)(=O)c1ccc(F)cc1)c1ccc(C(=O)NCc3ccccc3Cl)cc12 | 1770 nM | 420 nM | 
COc1ccc(S(=O)(=O)N2c3ccc(C(=O)NCc4ccccc4Cl)cc3C(C)(C)C2C)cc1 (racemic) | 6620 nM | 365 nM | IC50 [3]: 4.87 µM; IC50 [4]: 1420 nM
O=C(Nc1ccc2c(c1)C1(CCSCC1)C(C1CC1)N2S(=O)(=O)c1ccc(F)cc1)c1cccnc1 (racemic) | 132 nM | 48 nM | 
O=C(NCc1ccc(C(F)(F)F)cn1)c1ccc2c(c1)C1(CCS(=O)(=O)CC1)C(C1CC1)N2S(=O)(=O)c1ccc(F)cc1 (racemic) | 415 nM | 159 nM | 
CC(=O)N1CCC2(CC1)c1cc(NC(=O)c3cccc(F)c3)ccc1N(S(=O)(=O)c1ccc(F)cc1)C2C1CC1 (racemic) | 18 nM | 10 nM | 
CC(=O)N1CCC2(CC1)c1cc(C(=O)NCc3ccccc3Cl)ccc1N(C(=O)c1ccc(F)cc1)C2C (racemic) | > 20000 nM | 18000 nM | 
O=C(NCc1ncc(F)cc1Cl)c1ccc2c(c1)C1(CCS(=O)(=O)CC1)C(C1CC1)N2S(=O)(=O)c1ccc(F)cc1 (racemic) | 144 nM | 65 nM | 
CC(=O)N1CCC2(CC1)c1cc(C(=O)NCc3ccccc3Cl)ccc1N(Cc1ccc(F)cc1)C2C (racemic) | 18200 nM | 12800 nM | 
CC(=O)N1CCC2(CC1)c1cc(C(=O)NCc3ccccc3Cl)ccc1N(S(=O)(=O)c1ccc(C(F)(F)F)cc1)C2C (racemic) | 13800 nM | > 20000 nM | 
CC(=O)N1CCC2(CC1)c1cc(C(=O)NCc3ccccc3Cl)ccc1N(S(C)(=O)=O)C2C (racemic) | 18100 nM | 10100 nM | 
O=C(NCc1ncccc1Cl)c1ccc2c(c1)C1(CCS(=O)(=O)CC1)C(C1CC1)N2S(=O)(=O)c1ccc(F)cc1 (racemic) | 222 nM | 90 nM | 
CC(=O)N1CCC2(CC1)c1cc(NC(=O)c3cccnc3)ccc1N(S(=O)(=O)c1ccc(F)cc1)C2C1CC1 (racemic) | 68 nM | 34 nM | 
CC(=O)N1CCC2(CC1)c1cc(C(=O)NCc3ccccc3)ccc1N(S(=O)(=O)c1ccc(F)cc1)C2C1CC1 (racemic) | 553 nM | 208 nM | 
CC1N(S(=O)(=O)c2ccccc2)c2ccc(C(=O)NCc3ccccc3Cl)cc2C1(C)C (racemic) | 1410 nM | 3060 nM | IC50 [3]: 4.84 µM
O=C(NCc1ccccn1)c1ccc2c(c1)C1(CCS(=O)(=O)CC1)C(C1CC1)N2S(=O)(=O)c1ccc(F)cc1 (racemic) | 921 nM | 245 nM | 
CC1N(S(=O)(=O)c2ccc(F)cc2)c2ccc(NC(=O)c3cccnc3)cc2C12CCOCC2 (racemic) | 140 nM | 53 nM | 
CC(=O)N1CCC2(CC1)c1cc(C(=O)NC3(c4ccccc4Cl)CC3)ccc1N(S(=O)(=O)c1ccc(F)cc1)C2C1CC1 (racemic) | 1050 nM | 162 nM | 
CC(=O)N1CCC2(CC1)c1cc(C(=O)NCc3ccccc3Cl)ccc1N(S(=O)(=O)c1ccc(F)cc1)C2CCO (racemic) | 1150 nM | 584 nM | 
CC(=O)N1CCC2(CC1)c1cc(C(=O)NCc3ccccc3Cl)ccc1N(S(=O)(=O)c1cccnc1)C2C (racemic) | 269 nM | 139 nM | 
O=C(NCc1ncc(C(F)(F)F)cc1F)c1ccc2c(c1)C1(CCS(=O)(=O)CC1)C(C1CC1)N2S(=O)(=O)c1ccc(F)cc1 (racemic) | 246 nM | 84 nM | 
O=C(NCc1ncc(C(F)(F)F)cc1Cl)c1ccc2c(c1)C1(CCS(=O)(=O)CC1)C(C1CC1)N2S(=O)(=O)c1ccc(F)cc1 (stereo in doubt) | 2430 nM |  | 
COc1ccc(S(=O)(=O)N2c3ccc(C(=O)NCc4ccccc4Cl)cc3C(C)(C)C2C)cc1 (stereo in doubt; 1a) | 1500 nM | 570 nM | IC50 [3]: 1.1 µM; chromatographic logD [5]: 3.8; CLint scaled at 1 µM [6]: 51.7 mL/min/kg; IC50 [4]: 730 nM
COc1ccc(S(=O)(=O)N2c3ccc(C(=O)NCc4ccccc4Cl)cc3C(C)(C)C2C)cc1 (stereo in doubt; form 1) | 1530 nM | 568 nM | IC50 [3]: 1.11 µM; IC50 [4]: 726 nM
COc1ccc(S(=O)(=O)N2c3ccc(C(=O)NCc4ccccc4Cl)cc3C3(CCN(C(C)=O)CC3)C2C)cc1 (stereo in doubt; form 1) | ≥ 20000 nM | ≥ 20000 nM | IC50 [4]: ≥ 20000 nM
CC(=O)N1CCC2(CC1)c1cc(C(=O)NCc3ccccc3Cl)ccc1N(S(=O)(=O)c1ccc(F)cc1)C2C (stereo in doubt; form 1) | > 20000 nM | > 20000 nM | 
COc1ccc(S(=O)(=O)N2c3ccc(C(=O)NCc4ccccc4Cl)cc3C(C)(C)C2C)cc1 (stereo in doubt; form 2) | ≥ 20000 nM | ≥ 20000 nM | IC50 [3]: ≥ 20 µM; IC50 [4]: ≥ 20000 nM
CC(=O)N1CCC2(CC1)c1cc(C(=O)NCc3ccccc3Cl)ccc1N(S(=O)(=O)c1ccc(F)cc1)C2C (stereo in doubt; form 2) |  | 21 nM | 

More lines, in order of falling IC50 [1], values ahead:

IC50 [1] | IC50 [2] | Compound | other results
131 nM | 53 nM | CC(=O)N1CCC2(CC1)c1cc(C(=O)NCc3ccccc3Cl)ccc1N(S(=O)(=O)c1ccccc1)C2C (racemic) | 
92 nM | 56 nM | CC(=O)N1CCC2(CC1)c1cc(C(=O)NC3(c4ccc(Cl)cc4)CC3)ccc1N(S(=O)(=O)c1ccc(F)cc1)C2C1CC1 (racemic) | 
90 nM | 87 nM | CC(=O)N1CCC2(CC1)c1cc(C(=O)NCc3ccccc3Cl)ccc1N(S(=O)(=O)c1ccc(F)cc1)C2C (racemic) | chromatographic logD [5]: 3.25
77 nM | 38 nM | CC(=O)N1CCC2(CC1)c1cc(C(=O)NCc3ccc(F)cc3Cl)ccc1N(S(=O)(=O)c1ccc(F)cc1)C2C1CC1 (racemic) | 
61 nM | 26 nM | O=C(Nc1ccc2c(c1)C1(CCC(O)CC1)C(C1CC1)N2S(=O)(=O)c1ccc(F)cc1)c1cccnc1 (stereo unspecified) | 
58.5 nM | 32 nM | N=S1(=O)CCC2(CC1)c1cc(NC(=O)c3cccnc3)ccc1N(S(=O)(=O)c1ccc(F)cc1)C2C1CC1 (stereo in doubt; form 1) | 
47 nM | 24 nM | CC(=O)N1CCC2(CC1)c1cc(C(=O)NCc3ccccc3Cl)ccc1N(S(=O)(=O)c1ccc(F)cc1)C2C1CC1 (racemic) | 
45 nM | 20 nM | O=C(Nc1ccc2c(c1)C1(CCS(=O)(=O)CC1)C(C1CC1)N2S(=O)(=O)c1ccc(F)cc1)c1cccnc1 (stereo unspecified) | 
44 nM | 20 nM | O=C(NCc1ncc(C(F)(F)F)cc1Cl)c1ccc2c(c1)C1(CCS(=O)(=O)CC1)C(C1CC1)N2S(=O)(=O)c1ccc(F)cc1 (racemic) | 
36 nM | 18 nM | O=C(Nc1ccc2c(c1)C1(CC[S+]([O-])CC1)C(C1CC1)N2S(=O)(=O)c1ccc(F)cc1)c1cccnc1 (stereo unspecified) | 
35 nM | 53.5 nM | CC(=O)N1CCC2(CC1)c1cc(C(=O)NCc3ncccc3Cl)ccc1N(S(=O)(=O)c1ccc(F)cc1)C2C (single isomer, unassigned) | CLint scaled at 1 µM [6]: 11.7 mL/min/kg; bioavailability [7]: 18%; clearance ([8]; Wistar): 28.3 mL/min/kg
28 nM | 15 nM | COc1ccc(S(=O)(=O)N2c3ccc(C(=O)NCc4ccccc4Cl)cc3C3(CCN(C(C)=O)CC3)C2C)cc1 (stereo in doubt; form 3) | CLH ([6]; 1.5 h, 1 µM): 1.2 L/h/kg; bioavailability [7]: 1.3%; CL ([8]; 0.5 mg/kg): 1.9 L/h/kg
26 nM | 13 nM | N=S1(=O)CCC2(CC1)c1cc(NC(=O)c3cccnc3)ccc1N(S(=O)(=O)c1ccc(F)cc1)C2C1CC1 (stereo in doubt; form 2) | 
22 nM | 10 nM | C=CCC1N(S(=O)(=O)c2ccc(F)cc2)c2ccc(C(=O)NCc3ccccc3Cl)cc2C12CCN(C(C)=O)CC2 (racemic) | 
